In brackets after ≈: the same amount, converted by molar mass.
Experiments:
[1] = tested on: Streptococcus pyogenes; test: In vitro minimum inhibitory concentration against Streptococcus pyogenes C 203; format: functional
[2] = tested on: Streptococcus pyogenes; test: In vivo effective dose given perorally to mice infected with Streptococcus pyogenes C 203; format: functional; details: po
How it was run: (§1)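 Mice (five per treatment group, five groups) infected intraperitoneally with about 10⁵ cells of Strep. pyogenes C 203, about 100× the LD50. ED50 (mg/kg) was calculated from the percentage of mice surviving at each dose on day 7.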

[3] = tested on: Streptococcus pyogenes; test: Subcutaneously administration into mice infected with Streptococcus pyogenes C 203; format: functional; details: sc; how it was run: as §1
[4] = tested on: Staphylococcus epidermidis; test: In vitro minimum inhibitory concentration against Staphylococcus epidermis ATCC 12228; format: functional
[5] = tested on: Staphylococcus haemolyticus; test: In vitro minimum inhibitory concentration against Staphylococcus hemolyticus 602 cell line; format: functional; details: strain 602
[6] = tested on: Enterococcus faecalis; test: In vitro minimum inhibitory concentration against Streptococcus faecalis ATCC 7080; format: functional
[7] = tested on: Streptococcus pneumoniae; test: In vitro minimum inhibitory concentration against Streptococcus pneumoniae UC41; format: functional
[8] = tested on: Staphylococcus aureus; test: In vitro minimum inhibitory concentration of compound against Staphylococcus aureus Tour; format: organism-based
[9] = tested on: Staphylococcus aureus; test: In vitro minimum inhibitory concentration against Staphylococcus aureus Tour; format: functional
[10] = tested on: Ac2-L-Lys-D-Ala-D-Ala peptide; test: Association constant with Ac2-L-Lys-D-Ala-D-Ala
How it was run: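 UV difference spectroscopy at 24 ± 2 °C in 4-cm unthermostated cells. Antibiotic was at 30 μM in 10% MeOH in sodium phosphate buffer, pH 9, and titrated with Ac2-L-Lys-D-Ala-D-Ala. ΔA was monitored at 294 nm. Ka was taken from the slope of a Scatchard plot.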

[11] = tested on: Bacteria; test: Minimum inhibitory concentration of compound against Gram negative bacteria; format: functional
[12] = tested on: Staphylococcus haemolyticus; test: 50 percent Minimum inhibitory concentration of compound against 8 strains of Staphylococcus hemolyticus; format: functional
How it was run: (§2)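 Agar dilution on Iso-Sensitest agar against clinical coagulase-negative staphylococcal isolates, including methicillin-resistant strains. Final inoculum about 10⁴ cfu/mL.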

[13] = tested on: Staphylococcus epidermidis; test: 50 percent Minimum inhibitory concentration of compound against 12 strains of Staphylococcus epidermidis; format: functional; how it was run: as §2
[14] = tested on: Staphylococcus epidermidis; test: 90 percent Minimum inhibitory concentration of compound against 12 strains of Staphylococcus epidermidis; format: functional; how it was run: as §2
[15] = tested on: Staphylococcus haemolyticus; test: Minimum inhibitory concentration of compound against 8 strains of Staphylococcus hemolyticus; format: functional; how it was run: as §2
[16] = tested on: Staphylococcus sp.; test: 50 percent Minimum inhibitory concentration of compound against 16 different strains of staphylococcus species; format: functional; how it was run: as §2
[17] = tested on: Staphylococcus sp.; test: Minimum inhibitory concentration of compound against 16 different strains of staphylococcus species; format: functional; how it was run: as §2
[18] = tested on: Staphylococcus sp.; test: 90 percent Minimum inhibitory concentration of compound against 16 different strains of staphylococcus species; format: functional; how it was run: as §2
[19] = tested on: Staphylococcus epidermidis; test: Minimum inhibitory concentration of compound against 12 strains of Staphylococcus epidermidis; format: functional; how it was run: as §2
[20] = tested on: Staphylococcus haemolyticus; test: 90 percent Minimum inhibitory concentration of compound against 8 strains of Staphylococcus hemolyticus; format: functional; how it was run: as §2

Row | MIC [1] | MIC [4] | MIC [6] | MIC [7] | MIC [8] | MIC [9] | Ka [10] | MIC [11] | MIC50 [13] | MIC90 [14] | MIC50 [16] | MIC [17] | MIC90 [18] | MIC [19] | SMILES | ED50 [2] | ED50 [3] | MIC [5] | MIC50 [12] | MIC [15] | MIC90 [20]
1 | 0.06 µg/mL (≈ 0.0292 µM) | 0.12 µg/mL (≈ 0.0585 µM) | 0.12 µg/mL (≈ 0.0585 µM) | 0.06 µg/mL (≈ 0.0292 µM) | 0.12 µg/mL (≈ 0.0585 µM) | – | – | – | – | – | – | – | – | – | CC(=O)N[C@@H]1[C@H](O[C@@H]2c3ccc(c(Cl)c3)Oc3cc4cc(c3O[C@@H]3O[C@@H](CO)[C@@H](O)[C@H](O)[C@@H]3NC(=O)CCCCCCC(C)C)Oc3ccc(cc3Cl)C[C@H]3NC(=O)[C@H](N)c5ccc(O)c(c5)Oc5cc(O)cc(c5)[C@H](NC3=O)C(=O)N[C@H]4C(=O)N[C@H]3C(=O)N[C@@H]2C(=O)N[C@H](C(=O)NC2CCN(Cc4ccccc4)CC2)c2cc(O)cc(O[C@H]4O[C@H](CO)[C@@H](O)[C@@H](O)[C@@H]4O)c2-c2cc3ccc2O)O[C@@H](CO)[C@@H](O)[C@@H]1O | > 300 mg/kg | 0.08 mg/kg | 4 µg/mL (≈ 1.95 µM) | – | – | –
2 | 0.5 µg/mL (≈ 0.304 µM) | 0.12 µg/mL (≈ 0.0729 µM) | 2 µg/mL (≈ 1.21 µM) | 1 µg/mL (≈ 0.607 µM) | – | 0.25 µg/mL (≈ 0.152 µM) | 100000 M⁻¹ | > 128 µg/mL | – | – | – | – | – | – | CC(=O)N[C@@H]1[C@H](O[C@@H]2c3ccc(c(Cl)c3)Oc3cc4cc(c3O)Oc3ccc(cc3Cl)C[C@H]3NC(=O)[C@H](N)c5ccc(O)c(c5)Oc5cc(O)cc(c5)[C@H](NC3=O)C(=O)N[C@H]4C(=O)N[C@H]3C(=O)N[C@@H]2C(=O)N[C@H](C(=O)N2CCN(C)CC2)c2cc(O)cc(O[C@H]4O[C@H](CO)[C@@H](O)[C@@H](O)[C@@H]4O)c2-c2cc3ccc2O)O[C@@H](CO)[C@@H](O)[C@@H]1O | – | 0.95 mg/kg | – | – | – | –
3 | 0.06 µg/mL (≈ 0.032 µM) | 0.25 µg/mL (≈ 0.133 µM) | 0.12 µg/mL (≈ 0.0639 µM) | 0.06 µg/mL (≈ 0.032 µM) | – | 0.12 µg/mL (≈ 0.0639 µM) | – | – | 0.5 µg/mL (≈ 0.266 µM) | 2 µg/mL (≈ 1.07 µM) | 1 µg/mL (≈ 0.533 µM) | 0.25 µg/mL (≈ 0.133 µM) | 4 µg/mL (≈ 2.13 µM) | 0.25 µg/mL (≈ 0.133 µM) | CCCCC/C=C/CCC(=O)N[C@@H]1[C@H](Oc2c3cc4cc2Oc2ccc(cc2Cl)[C@@H](O[C@@H]2O[C@@H](CO)[C@@H](O)[C@H](O)[C@@H]2NC(C)=O)[C@@H]2NC(=O)[C@H](NC(=O)[C@@H]4NC(=O)[C@H]4NC(=O)[C@@H](Cc5ccc(c(Cl)c5)O3)NC(=O)[C@H](N)c3ccc(O)c(c3)Oc3cc(O)cc4c3)c3ccc(O)c(c3)-c3c(O[C@H]4O[C@H](CO)[C@@H](O)[C@@H](O)[C@@H]4O)cc(O)cc3[C@@H](C(=O)O)NC2=O)O[C@@H](CO)[C@@H](O)[C@@H]1O | 170 mg/kg | 0.12 mg/kg | 4 µg/mL (≈ 2.13 µM) | 16 µg/mL (≈ 8.52 µM) | 2 µg/mL (≈ 1.07 µM) | 32 µg/mL (≈ 17 µM)
4 | 0.06 µg/mL (≈ 0.0306 µM) | 0.06 µg/mL (≈ 0.0306 µM) | 0.12 µg/mL (≈ 0.0611 µM) | 0.06 µg/mL (≈ 0.0306 µM) | – | 0.12 µg/mL (≈ 0.0611 µM) | – | – | 0.25 µg/mL (≈ 0.127 µM) | 1 µg/mL (≈ 0.509 µM) | 0.5 µg/mL (≈ 0.255 µM) | 0.25 µg/mL (≈ 0.127 µM) | 1 µg/mL (≈ 0.509 µM) | 0.125 µg/mL (≈ 0.0637 µM) | CC(=O)N[C@@H]1[C@H](O[C@@H]2c3ccc(c(Cl)c3)Oc3cc4cc(c3O[C@@H]3O[C@@H](CO)[C@@H](O)[C@H](O)[C@@H]3NC(=O)CCCCCCC(C)C)Oc3ccc(cc3Cl)C[C@H]3NC(=O)[C@H](N)c5ccc(O)c(c5)Oc5cc(O)cc(c5)[C@H](NC3=O)C(=O)N[C@H]4C(=O)N[C@H]3C(=O)N[C@@H]2C(=O)N[C@H](C(=O)NCCCN(C)C)c2cc(O)cc(O[C@H]4O[C@H](CO)[C@@H](O)[C@@H](O)[C@@H]4O)c2-c2cc3ccc2O)O[C@@H](CO)[C@@H](O)[C@@H]1O | 70.7 mg/kg | 0.05 mg/kg | 0.12 µg/mL (≈ 0.0611 µM) | 1 µg/mL (≈ 0.509 µM) | 1 µg/mL (≈ 0.509 µM) | 2 µg/mL (≈ 1.02 µM)

Reference: ChEMBL document CHEMBL1124366, “Synthesis and biological properties of N63-carboxamides of teicoplanin antibiotics. Structure-activity relationships” (J Med Chem, 1989)
